Compounds with a hit are over-represented: about 9.6% of the library has one in this group of screens.
APP 5UTR inh – APP translation inhibition | AID 1285 | hit rate 0.82% among 190,000 | inhibition, % at 2 µM | SH-SY5Y APP 5'UTR-luciferase reporter, luminescence;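 active = inhibition above a set limit, derived from the sample mean plus 3 SD, cut at about 45% in these data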
BaF3 tox – reduces parental Ba/F3 cell viability, JAK2V617F counter-screen. CellTiter-Glo ATP luminescence. inhibition, % at 5.6 µM. hit rate 1.1% among 220,000. AID 1486;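 active = inhibition above a per-campaign cutoff, the mean inhibition of all tested compounds plus 3 SD, cut at about 27% in these data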;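 note: 0% = DMSO wells and 100% = JAK Inhibitor I control wells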
b-catenin transl – alters nuclear translocation of beta-catenin in HeLa cells | nuclear translocation activity, % at 5 µM | immunofluorescence imaging | hit rate 0.3% among 190,000;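 active = nuclear translocation activity above 50% at 5 µM, with a well cell count of 50 or more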;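 note: per-cell ratio of nuclear to cytoplasmic median beta-catenin stain intensity; plate controls were DMSO negative control for no effect and GSK-3 inhibitor IX positive control for full effect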
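assay system = human HeLa cells, endogenous beta-catenin | times = compound treatment 24 h, 37°C, 5% CO2 | detection = Anti-beta-catenin immunofluorescence on PFA-fixed, Triton-permeabilized cells, DAPI nuclei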
Lmaj promast – inhibitors of Leishmania major promastigote growth. Leishmania major promastigotes, resazurin fluorescence viability. inhibition, % at 10 µM. hit rate 9% among 200,000. AID 1063; in the data active = inhibition above about 50%;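 note: promastigotes grown with compound for 44 hours at 28 °C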
MT stabilizer – microtubule stabilizers in HeLa cells. AID 2205. hit rate 0.83% among 200,000. HeLa tubulin immunostaining HCS, 24 h; share of cells brighter than vehicle mean+2SD. % tubulin-high responders, % at 10 µM;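 active = plate Z-score above 3 for both tubulin-high and condensed-nucleus cell shares, with cell loss under 80%, at 10 µM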;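 note: anti alpha tubulin signal scored within the nucleus-defined area of each cell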
Ba/F3 V617F tox – loss of viability in JAK2V617F-driven Ba/F3 cells; inhibition, % at 5.6 µM; Ba/F3 EpoR-JAK2V617F viability, ATP luminescence; AID 1446; hit rate 1.1% among 220,000;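 active = inhibition above the campaign mean plus 3 SD over all tested compounds, cut at about 24% in these data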;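 note: cytokine-independent growth of Ba/F3 cells driven by EpoR plus mutant JAK2; 0% = DMSO-treated cells and 100% = JAK inhibitor I control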
Active calls of the source: *; x = not tested or not shown.

SMILES | APP 5UTR inh | BaF3 tox | b-catenin transl | Lmaj promast | MT stabilizer | Ba/F3 V617F tox
Oc1ccc(N2CCN(C(c3cccs3)c3nnnn3CCc3ccccc3)CC2)cc1 (centres undefined) | 16 | 5 | 2 | 100* | 3 | -1
CN1CCN(C(=O)CSc2nc(-c3cccs3)cc(-c3cccs3)c2C#N)CC1 | -1 | 1 | 0 | 66* | 5 | -4
Cc1ccc(OCC(=O)N(Cc2cccs2)C2CCS(=O)(=O)C2)cc1C (centres undefined) | x | 0 | 0 | x | x | 5
CC1CCC2(CC1)NC(=O)N(Cc1cccc(C(F)(F)F)c1)C2=O (centres undefined) | 7 | 8 | 1 | 100* | 2 | 0
CCn1c(SCC(=O)Nc2nc3ccc(OC)cc3s2)nc2c1c(=O)n(C)c(=O)n2C | -28 | 13 | 0 | 6 | 2 | 3
O=C(CN1CC(=O)Nc2ccccc21)NCCc1ccc(Cl)cc1Cl | -10 | 1 | 2 | 1 | 1 | -1
CCC(C)(C)n1nnnc1C(c1cc2ccc(C)cc2[nH]c1=O)N(Cc1cccnc1)Cc1ccco1 (centres undefined) | -3 | -3 | -2 | 83* | 2 | -5
CC1CCCCN1c1ccc(N)cc1C(N)=O (centres undefined) | 11 | 10 | -1 | 9 | 2 | 1
CCc1[nH]nc2c1C(c1ccc(Br)s1)C(C#N)=C(N)O2 (centres undefined) | -6 | -1 | x | 100* | 4 | -1
CCOC(=O)c1c(NC(=O)CN2CCCCC2)sc(CN(C)C)c1-c1ccccc1 | 8 | 3 | -2 | 52* | 2 | 2
O=C(CN1CCSCC1)N/N=C/c1ccccc1F | x | 7 | x | -2 | 2 | 3
COC(=O)CSc1ncnc2c(C)csc12 | x | -2 | 0 | x | x | -2
COC(=O)c1ccc(Cl)cc1N(Cc1c(F)cccc1Cl)S(C)(=O)=O | x | -1 | -1 | x | x | 6
COc1ccc(O[C@H]2C=C[C@@H](c3ccccc3)O[C@@H]2CO/N=C(\C)CCC(=O)OC[C@H]2O[C@H](c3ccccc3)C=C[C@@H]2Oc2ccc(OC)cc2)cc1 | 16 | 1 | x | -5 | 3 | -3
CCN(CC)c1nc2ccccc2c(N)c1-c1ccccc1 | -14 | -1 | 0 | 100* | 4 | -1
O=C(NC1CC1)C1CCCN1S(=O)(=O)c1ccc2ccccc2c1 (centres undefined) | -13 | 1 | 8 | -1 | 24* | 0
Cc1nc(/N=C(\N)NC(=O)c2ccccc2)nc2ccccc12 | -15 | 4 | 1 | 6 | 1 | 1
c1ccc(CC2CCN(C(c3cccs3)c3nnnn3C3CCCC3)CC2)cc1 (centres undefined) | -6 | 1 | x | 64* | 2 | -2
CCC(=O)N(c1ccc(C(=O)O)cc1)c1nc(-c2ccc(OC)cc2)c(C)s1 | 5 | 7 | 1 | -7 | 4 | -1
COc1ccc(CN(C(=S)Nc2ccccc2)C2CC(=O)N(c3ccccc3)C2=O)cc1 (centres undefined) | -22 | 6 | 3 | 25 | 3 | -3
CCOP(=O)(OCC)c1nc(-c2cccc3ccccc23)oc1NCCc1ccc(OC)cc1 | -6 | 12 | x | 97* | 2 | 2
COc1ccc(N2CCN(C(CNC(=O)c3cccc(Cl)c3)c3cccnc3)CC2)cc1 (centres undefined) | -1 | 7 | -1 | 96* | 6 | 4
O=c1ccn(Cc2ccc(F)cc2)c2ccnc(C(F)(F)F)c12 | 1 | 7 | 2 | -2 | 2 | 2
COc1ccccc1N(CC(=O)N/N=C/c1c(O)ccc2ccccc12)S(C)(=O)=O | 37 | 10 | -2 | 99* | 6 | -3
CCOc1ccc(-n2cc(C(=O)Nc3cccc(OC)c3)c3cc(OC)c(OC)cc3c2=O)cc1 | 3 | 4 | -4 | 66* | 4 | 4
SMILES | APP 5UTR inh | BaF3 tox | b-catenin transl | Lmaj promast | MT stabilizer | Ba/F3 V617F tox
Cc1ccccc1NC(=O)Cc1nc(CSc2nnc(-c3ccc4c(c3)OCO4)o2)cs1 | -8 | 1 | 0 | 86* | 1 | -3
N#Cc1ccc(C23CC4(C2)[C@H](CN(CC2CCCCC2)[C@@H]4c2ccccc2)C3c2ccc(Cl)nc2)cc1 (some centres undefined) | x | x | -2 | x | x | x
O=C1CSC(=Nc2cccc(Cl)c2Cl)N1Cc1cccnc1 | x | -1 | 11 | x | x | 1
O=C(CCCN1Cc2ccccc2C1)c1ccc(F)cc1 | -22 | 2 | 2 | 93* | 5 | -4
C=CCSc1nnc(NC(=O)Cc2ccc(OC)c(OC)c2)s1 | -1 | 2 | -2 | -8 | 4 | -3
CCOc1ccc(S(=O)(=O)N2CCN(S(=O)(=O)c3ccc(OCC)cc3)C(C)C2)cc1 (centres undefined) | 52* | 1 | -5 | 25 | 4 | -3
O=[N+]([O-])c1cccc(/C=N/N2CCN(c3ccccn3)CC2)c1 | -37 | 2 | -1 | -4 | 3 | -2
Cc1cccn2c(=O)c3cc(C(=O)NCCN4CCOCC4)c(=N)n(CCc4ccccc4)c3nc12 | -20 | 9 | -4 | 66* | 3 | 3
COc1cccc(-c2nn(-c3ccccc3)cc2C(=O)O)c1 | -7 | 0 | -3 | -5 | 7 | -3
O=C1/C(=C\c2cccnc2)SC(=S)N1C1CCS(=O)(=O)C1 (centres undefined) | -8 | 9 | x | 73* | 1 | 1
CC(C)Cn1c(N)c(C(=O)COC(=O)CC23CC4CC(CC(C4)C2)C3)c(=O)n(C)c1=O | 10 | 42* | x | 98* | 2 | 36*
CN(C)c1ccc(N=Nc2ccccc2C(=O)OCC(=O)NCC2CCCCC2)cc1 | -22 | 3 | -1 | 97* | 2 | -2
CC(C)c1ccc(S(=O)(=O)/N=C2/C=CC(=O)c3ccccc32)cc1 | 17 | 9 | 0 | 74* | 3 | 0
Cc1nc(-c2ccc(S(=O)(=O)NCC3CCN(C(=O)OC(C)(C)C)CC3)s2)cs1 | x | 3 | 1 | x | x | 0
O=c1[nH]ncc(N2CCN(Cc3ccccc3)CC2)c1Cl | 12 | 7 | -1 | -1 | 3 | 3
CCCCC(C(=O)NCCC(C)C)N(CCCN1CCOCC1)C(=O)c1snc(C(N)=O)c1N (centres undefined) | -20 | 1 | 3 | 17 | 2 | 2
CCC(C)(C)NC(=O)c1ccc(Sc2nncn2C)c([N+](=O)[O-])c1 | -23 | 6 | -1 | 50* | 1 | 3
O=C(Nc1ccc2c(c1)OCO2)C1CCN(Cc2cnn(-c3ccccc3)c2-n2cccc2)CC1 | 2 | 7 | -4 | 98* | 2 | 3
CC12Cc3ccc4ccccc4c3C=C1C[N+](C)(C)C2 (centres undefined) | -3 | 40* | x | -5 | 2 | 27*
CC(=O)c1sccc1NC(=O)c1ccccc1C(=O)O | x | 1 | 0 | x | x | 3
c1ccc(C2=Nc3ccccc3OC2)cc1 | -13 | 8 | -16 | 69* | 1 | -2
CS(=O)(=O)N(CCc1ccccc1)CC(=O)N1CCc2ccccc2C1 | 12 | 3 | -2 | -3 | 4 | 3
Cc1ccc(-c2cc(C(F)F)n3ncc(C(=O)N4CCN(c5cccc(C)c5C)CC4)c3n2)cc1 | -25 | 8 | 0 | 58* | 2 | -1
COc1cc2c(cc1NC(=O)COC(=O)[C@@H](NS(=O)(=O)c1cccc(Cl)c1)C(C)C)oc1ccccc12 | -25 | 7 | 3 | 62* | 3 | 2
